Results reported in ChEMBL document CHEMBL1123146, “Design, synthesis, and evaluation of omega-iodovinyl- and omega-iodoalkyl-substituted methyl-branched long-chain fatty acids” (J Med Chem, 1985).

Experiments:
[1] = test system: Rattus norvegicus; assay: Concentration was measured in heart tissue of unfasted Fischer 344 rats administered intravenously after 30 minutes (radiolabeled with [125I]-; format: ADME, organism-based; conditions: in vivo, iv, 0.5 h
Summary of the method: (§1)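 Female Fischer 344 rats, 10-12 weeks old, 170-200 g, with food and water ad libitum. The 125I-fatty acid was taken up in ethanol, added dropwise to stirred 6% BSA at ~40 °C (final ethanol 10%), filtered, and given as 0.5 mL via lateral tail vein under ether anesthesia. Rats were killed by cervical fracture; blood was taken by cardiac puncture. Organs were rinsed, blotted, weighed and gamma-counted against injectate standards to give %ID/g. Five rats per time point.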

[2] = test system: Rattus norvegicus; assay: Concentration was measured in lungs tissue of unfasted Fischer 344 rats administered intravenously after 60 minute (radiolabeled with [123I]-; format: ADME, organism-based, Lung; conditions: in vivo, iv, 1 h
[3] = test system: Rattus norvegicus; assay: Concentration was measured in kidney tissue of unfasted Fischer 344 rats administered intravenously after 4 hr (radiolabeled with [123I]-; format: ADME, organism-based; conditions: in vivo, iv
[4] = test system: Rattus norvegicus; assay: Concentration was measured in blood tissue of unfasted Fischer 344 rats administered intravenously after 60 minute (radiolabeled with [123I]-; format: ADME, organism-based; conditions: in vivo, iv, 1 h
[5] = test system: Rattus norvegicus; assay: Concentration was measured in heart tissue of unfasted Fischer 344 rats administered intravenously after 5 minute (radiolabeled with [123I]-; format: ADME, organism-based; conditions: in vivo, iv, 5 min
[6] = test system: Rattus norvegicus; assay: Concentration was measured in blood tissue of unfasted Fischer 344 rats administered intravenously after 30 minute (radiolabeled with [123I]-; format: ADME, organism-based; conditions: in vivo, iv, 0.5 h
[7] = test system: Rattus norvegicus; assay: Concentration was measured in thyroid tissue of fasted Fischer 344 rats administered intravenously after 30 minute (radiolabeled with [123I]-; conditions: in vivo, iv, 0.5 h
[8] = test system: Rattus norvegicus; assay: Concentration was measured in kidney tissue of unfasted Fischer 344 rats administered intravenously after 5 minute (radiolabeled with [123I]-; format: ADME, organism-based; conditions: in vivo, iv, 5 min
[9] = test system: Rattus norvegicus; assay: Concentration was measured in lungs tissue of unfasted Fischer 344 rats administered intravenously after 4 hr (radiolabeled with [123I]-; format: ADME, organism-based, Lung; conditions: in vivo, iv
[10] = test system: Rattus norvegicus; assay: Concentration was measured in liver tissue f unfasted Fischer 344 rats administered intravenously after 30 minute (radiolabeled with [125I]-; format: ADME, organism-based; conditions: in vivo, iv, 0.5 h; summary of the method: as §1
[11] = test system: Rattus norvegicus; assay: Concentration was measured in blood tissue of unfasted Fischer 344 rats administered intravenously after 60 minute (radiolabeled with [125I]-; format: ADME, organism-based; conditions: in vivo, iv, 1 h; summary of the method: as §1
[12] = test system: Rattus norvegicus; assay: Concentration was measured in kidney tissue of unfasted Fischer 344 rats administered intravenously after 30 minute (radiolabeled with [123I]-; format: ADME, organism-based; conditions: in vivo, iv, 0.5 h
[13] = test system: Rattus norvegicus; assay: Concentration was measured in lungs tissue of unfasted Fischer 344 rats administered intravenously after 60 minute (radiolabeled with [125I]-; format: ADME, organism-based, Lung; conditions: in vivo, iv, 1 h; summary of the method: as §1
[14] = test system: Rattus norvegicus; assay: (§2) Concentration was measured in tissue of unfasted Fischer 344 rats administered intravenously after 60 minute (radiolabeled with [125I]-; format: ADME, organism-based; conditions: in vivo, iv, 1 h
Summary of the method: (§3)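 Female Fischer 344 rats, 10–12 weeks old (170–200 g), with food and water ad libitum, five per time point. The radioiodinated fatty acid was dissolved in ethanol, added to 6% BSA at ~40 °C (final 10% ethanol), filtered, and injected into a lateral tail vein (0.5 mL) under ether anesthesia. Blood was taken by cardiac puncture; organs were rinsed, blotted, weighed and gamma-counted against injectate standards. Output is % injected dose/g.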

[15] = test system: Rattus norvegicus; assay: Concentration was measured in kidney tissue of unfasted Fischer 344 rats administered intravenously after 60 minute (radiolabeled with [125I]-; format: ADME, organism-based; conditions: in vivo, iv, 1 h; summary of the method: as §1
[16] = test system: Rattus norvegicus; assay: Concentration was measured in tissue of unfasted Fischer 344 rats administered intravenously after 60 minute (radiolabeled with [123I]-; format: ADME, organism-based; conditions: in vivo, iv, 1 h
[17] = test system: Rattus norvegicus; assay: Concentration was measured in heart tissue of unfasted Fischer 344 rats administered intravenously after 60 minute (radiolabeled with [125I]-; format: ADME, organism-based; conditions: in vivo, iv, 1 h; summary of the method: as §1
[18] = test system: Rattus norvegicus; assay: Concentration was measured in heart tissue of unfasted Fischer 344 rats administered intravenously after 4 hr (radiolabeled with [125I]-; format: ADME, organism-based; conditions: in vivo, iv
[19] = test system: Rattus norvegicus; assay: Concentration was measured in blood tissue of unfasted Fischer 344 rats administered intravenously after 4 hr (radiolabeled with [125I]-; format: ADME, organism-based; conditions: in vivo, iv
[20] = test system: Rattus norvegicus; assay: Concentration was measured in mean heart/blood tissue of unfasted Fischer 344 rats administered intravenously after 4 hr (radiolabeled with [123I]-; format: ADME, organism-based; conditions: in vivo, iv
[21] = test system: Rattus norvegicus; assay: Concentration was measured in lungs tissue of unfasted Fischer 344 rats administered intravenously after 5 minute (radiolabeled with [125I]-; format: ADME, organism-based, Lung; conditions: in vivo, iv, 5 min; summary of the method: as §1
[22] = test system: Rattus norvegicus; assay: Concentration was measured in thyroid tissue of unfasted Fischer 344 rats administered intravenously after 30 minute (radiolabeled with [125I]-; format: ADME, organism-based, Thyroid gland; conditions: in vivo, iv, 0.5 h, in the assay text read “fasted” for “unfasted”
[23] = test system: Rattus norvegicus; assay: Concentration was measured in heart tissue of unfasted Fischer 344 rats administered intravenously after 30 minute (radiolabeled with [123I]-; format: ADME, organism-based; conditions: in vivo, iv, 0.5 h
[24] = test system: Rattus norvegicus; assay: Concentration was measured in thyroid tissue of unfasted Fischer 344 rats administered intravenously after 5 minute (radiolabeled with [125I]-; format: ADME, organism-based, Thyroid gland; conditions: in vivo, iv, 5 min; summary of the method: as §3
[25] = test system: Rattus norvegicus; assay: Concentration was measured in blood tissue of unfasted Fischer 344 rats administered intravenously after 4 hr (radiolabeled with [123I]-; format: ADME, organism-based; conditions: in vivo, iv
[26] = test system: Rattus norvegicus; assay: Concentration was measured in blood tissue of unfasted Fischer 344 rats administered intravenously after 5 minute (radiolabeled with [123I]-; format: ADME, organism-based; conditions: in vivo, iv, 5 min
[27] = test system: Rattus norvegicus; assay: Concentration was measured in lungs tissue of unfasted Fischer 344 rats administered intravenously after 30 minute (radiolabeled with [125I]-; format: ADME, organism-based, Lung; conditions: in vivo, iv, 0.5 h; summary of the method: as §1
[28] = test system: Rattus norvegicus; assay: Concentration was measured in thyroid tissue of unfasted Fischer 344 rats administered intravenously after 4 hr (radiolabeled with [125I]-; format: ADME, organism-based, Thyroid gland; conditions: in vivo, iv
[29] = test system: Rattus norvegicus; assay: Concentration was measured in liver tissue of unfasted Fischer 344 rats administered intravenously after 5 minute (radiolabeled with [125I]-; format: ADME, organism-based; conditions: in vivo, iv, 5 min; summary of the method: as §1
[30] = test system: Rattus norvegicus; assay: Concentration was measured in mean heart/blood tissue of fasted Fischer 344 rats administered intravenously after 5 minute (radiolabeled with [123I]-; conditions: in vivo, iv, 5 min
[31] = test system: Rattus norvegicus; assay: Concentration was measured in kidney tissue of unfasted Fischer 344 rats administered intravenously after 4 hr (radiolabeled with [125I]-; format: ADME, organism-based; conditions: in vivo, iv
[32] = test system: Rattus norvegicus; assay: Concentration was measured in kidney tissue of unfasted Fischer 344 rats administered intravenously after 30 minute (radiolabeled with [125I]-; format: ADME, organism-based; conditions: in vivo, iv, 0.5 h; summary of the method: as §1
[33] = test system: Rattus norvegicus; assay: Concentration was measured in heart tissue of unfasted Fischer 344 rats administered intravenously after 60 minute (radiolabeled with [123I]-; format: ADME, organism-based; conditions: in vivo, iv, 1 h
[34] = test system: Rattus norvegicus; assay: Concentration was measured in heart tissue of unfasted Fischer 344 rats, administered intravenous, after 5 minute (radiolabeled with [125I]-; format: ADME, organism-based; conditions: in vivo, 5 min; summary of the method: as §1
[35] = test system: Rattus norvegicus; assay: Concentration was measured in lungs tissue of unfasted Fischer 344 rats administered intravenously after 5 minute (radiolabeled with [123I]-; format: ADME, organism-based, Lung; conditions: in vivo, iv, 5 min
[36] = test system: Rattus norvegicus; assay: as §2; format: ADME, organism-based; conditions: in vivo, iv, 1 h; summary of the method: as §3; remark: listed apart in the source
[37] = test system: Rattus norvegicus; assay: Concentration was measured in mean heart/blood tissue of fasted Fischer 344 rats administered intravenously after 30 minute (radiolabeled with [123I]-; conditions: in vivo, iv, 0.5 h
[38] = test system: Rattus norvegicus; assay: Concentration was measured in mean heart/blood tissue of fasted Fischer 344 rats administered intravenously after 60 minute (radiolabeled with [123I]-; conditions: in vivo, iv, 1 h
[39] = test system: Rattus norvegicus; assay: Concentration was measured in thyroid tissue of unfasted Fischer 344 rats administered intravenously after 5 minute (radiolabeled with [123I]-; format: ADME, organism-based, Thyroid gland; conditions: in vivo, iv, 5 min
[40] = test system: Rattus norvegicus; assay: Concentration was measured in lungs tissue of unfasted Fischer 344 rats administered intravenously after 30 minute (radiolabeled with [123I]-; format: ADME, organism-based, Lung; conditions: in vivo, iv, 0.5 h
[41] = test system: Rattus norvegicus; assay: Concentration was measured in thyroid tissue of fasted Fischer 344 rats administered intravenously after 4 hr (radiolabeled with [123I]-; conditions: in vivo, iv

CC(CCCCCCCCCCCCCC/C=C/I)CC(=O)O.O=C(O)CCCCCCCCCCCCCCCC/C=C/I (stereo unspecified)
Distribution [1]: 3.32%
Distribution [2]: 1.21%
Distribution [3]: 0.95%
Distribution [4]: 0.64%
Distribution [5]: 3.52%
Distribution [6]: 0.74%
Distribution [7]: 65.3%
Distribution [8]: 1.12%
Distribution [9]: 1.23%
Distribution [10]: 4.53%
Distribution [11]: 0.63%
Distribution [12]: 1.03%
Distribution [13]: 0.89%
Distribution [14]: 2.94%
Distribution [15]: 1.3%
Distribution [16]: 102%
Distribution [17]: 2.56%
Distribution [18]: 1.38%
Distribution [19]: 0.53%
Distribution [20]: 0.96%
Distribution [21]: 1.36%
Distribution [22]: 48.5%
Distribution [23]: 1.19%
Distribution [24]: 16.7%
Distribution [25]: 0.61%
Distribution [26]: 0.74%
Distribution [27]: 0.96%
Distribution [28]: 364%
Distribution [29]: 6.48%
Distribution [30]: 4.8%
Distribution [31]: 0.66%
Distribution [32]: 0.91%
Distribution [33]: 0.78%
Distribution [34]: 4.89%
Distribution [35]: 1.54%
Distribution [36]: 82.9%
Distribution [37]: 1.6%
Distribution [38]: 1.2%
Distribution [39]: 22.5%
Distribution [40]: 1.32%
Distribution [41]: 392%
